Reference: ChEMBL document CHEMBL1156759, “Identification and optimization of inhibitors of Trypanosomal cysteine proteases: cruzain, rhodesain, and TbCatB” (J Med Chem, 2010)
Activity calls are given as the source filed them. The rule behind the calls is not given here.

Experiments:
[1] = Inhibition of human Chymotrypsin
Summary of the method: (§1)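 Profiling panel run externally as 10-dose, 3-fold serial dilutions of compound. Protease activity followed as a time course of fluorescence increase from a fluorescently labeled peptide substrate. The initial linear slope (signal/min) was analysed.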

Neutrophil elastase = Neutrophil elastase (Homo sapiens, UniProt P08246); assay: Inhibition of human Elastase; summary of the method: as §1
Neutrophil elastase, sequence (P08246 whole entry): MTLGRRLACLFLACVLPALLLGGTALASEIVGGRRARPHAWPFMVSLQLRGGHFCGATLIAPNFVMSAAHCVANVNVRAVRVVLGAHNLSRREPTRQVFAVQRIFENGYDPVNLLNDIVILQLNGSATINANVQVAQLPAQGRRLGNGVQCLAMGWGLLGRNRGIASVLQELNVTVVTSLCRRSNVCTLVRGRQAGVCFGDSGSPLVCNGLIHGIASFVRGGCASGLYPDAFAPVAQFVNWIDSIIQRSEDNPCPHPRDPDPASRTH

Cruzipain [2] = target: T1, Cruzipain (Trypanosoma cruzi, UniProt P25779); assay: Inhibition of Trypanosoma cruzi cruzain after 15 mins; conditions: read-out: IC50
T1 sequence (P25779 whole entry): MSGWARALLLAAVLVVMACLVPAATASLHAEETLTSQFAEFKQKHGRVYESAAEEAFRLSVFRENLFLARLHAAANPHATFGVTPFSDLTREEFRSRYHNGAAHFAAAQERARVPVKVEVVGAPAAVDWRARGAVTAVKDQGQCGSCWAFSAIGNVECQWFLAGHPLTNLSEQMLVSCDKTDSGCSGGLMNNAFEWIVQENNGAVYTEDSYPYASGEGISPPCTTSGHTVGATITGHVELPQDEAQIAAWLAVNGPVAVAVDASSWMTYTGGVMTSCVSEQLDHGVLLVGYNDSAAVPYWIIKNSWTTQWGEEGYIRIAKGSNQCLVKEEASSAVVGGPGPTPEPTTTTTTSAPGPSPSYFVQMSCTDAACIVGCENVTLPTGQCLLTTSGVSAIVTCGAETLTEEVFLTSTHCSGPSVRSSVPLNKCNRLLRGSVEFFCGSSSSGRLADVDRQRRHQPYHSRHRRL
Summary of the method: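 Cruzain at 1.5 nM final in 100 mM acetate pH 5.5, 5 mM DTT, 0.01% Triton X-100; compounds as serial 2-fold dilutions pin-transferred in DMSO. 15 min room-temperature preincubation, then Z-FR-AMC 2 μM final. Kinetic fluorescence read at ex 340/em 450 nm. Percent inhibition from the first 60 s signal change versus no-enzyme and uninhibited controls (48 wells each).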

Cathepsin G = Cathepsin G (Homo sapiens, UniProt P08311); assay: Inhibition of human Cathepsin G; summary of the method: as §1
Cathepsin G, sequence (P08311 whole entry): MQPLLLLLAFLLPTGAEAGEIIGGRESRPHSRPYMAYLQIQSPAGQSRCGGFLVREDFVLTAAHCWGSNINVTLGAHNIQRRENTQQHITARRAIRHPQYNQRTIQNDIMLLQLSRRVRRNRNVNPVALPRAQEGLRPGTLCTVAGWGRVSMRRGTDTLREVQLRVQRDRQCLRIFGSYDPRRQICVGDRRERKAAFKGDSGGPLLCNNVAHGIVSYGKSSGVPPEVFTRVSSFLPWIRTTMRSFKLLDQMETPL

Procathepsin L = Procathepsin L (Homo sapiens, UniProt P07711); assay: Inhibition of human Cathepsin L; summary of the method: as §1
Procathepsin L, sequence (P07711 whole entry): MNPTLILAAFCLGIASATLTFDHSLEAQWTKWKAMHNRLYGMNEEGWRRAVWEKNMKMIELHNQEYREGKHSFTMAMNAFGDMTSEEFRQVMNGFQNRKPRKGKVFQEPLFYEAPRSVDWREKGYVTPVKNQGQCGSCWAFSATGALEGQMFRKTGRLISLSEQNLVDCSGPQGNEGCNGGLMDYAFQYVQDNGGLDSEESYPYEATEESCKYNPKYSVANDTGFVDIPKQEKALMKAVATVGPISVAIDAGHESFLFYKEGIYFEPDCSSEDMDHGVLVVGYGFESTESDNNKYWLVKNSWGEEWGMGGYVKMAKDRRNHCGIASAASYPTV

Cruzipain [3] = target: T1, Cruzipain; assay: Inhibition of recombinant Trypanosoma cruzi cruzain after 5 mins by spectrofluorimetric analysis
Summary of the method: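 Recombinant cruzain at 4 nM (activated procruzain, anion-exchange purified) in 100 mM sodium acetate pH 5.5, 5 mM DTT, 0.001% Triton X-100. Preincubated 5 min at room temperature with compound in DMSO, then Z-Phe-Arg-AMC 10 μM. Fluorescence rate read at ex 355/em 460 nm; DMSO controls; IC50 by curve fitting.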

Cruzipain [4] = target: T1, Cruzipain; assay: Competitive inhibition of recombinant Trypanosoma cruzi cruzain by Lineweaver-Burke plot analysis
[5] = Inhibition of recombinant Trypanosoma brucei cathepsin B after 5 mins by spectrofluorimetric analysis
Summary of the method: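 Recombinant TbCatB at 258 nM in 100 mM sodium acetate pH 5.5, 5 mM DTT, 0.001% Triton X-100, preincubated with compound in DMSO for 5 min at room temperature. Z-Phe-Arg-AMC 10 μM added to start. Rate of fluorescence rise read at ex 355/em 460 nm; DMSO control wells; IC50 from curve fitting.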

[6] = Inhibition of recombinant Trypanosoma brucei rhodesain after 5 mins by spectrofluorimetric analysis
Summary of the method: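 Recombinant rhodesain, 4 nM, preincubated 5 min at room temperature with compound (DMSO) in 100 mM sodium acetate pH 5.5, 5 mM DTT, 0.001% Triton X-100. Reaction started with 10 μM Z-Phe-Arg-AMC; rate of AMC fluorescence increase read at ex 355/em 460 nm. IC50 from curve fitting; DMSO-only wells as positive control.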

Caspase-1 = Caspase-1 (Homo sapiens, UniProt P29466); assay: Inhibition of human Caspase 1; summary of the method: as §1
Caspase-1, sequence (P29466 120-297 limits assumed): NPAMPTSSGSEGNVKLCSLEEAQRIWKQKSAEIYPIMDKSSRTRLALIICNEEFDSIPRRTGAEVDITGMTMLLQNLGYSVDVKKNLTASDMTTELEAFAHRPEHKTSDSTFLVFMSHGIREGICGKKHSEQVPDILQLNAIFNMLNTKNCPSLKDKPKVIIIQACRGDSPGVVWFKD
Caspase-1, sequence (P29466 317-404 limits assumed): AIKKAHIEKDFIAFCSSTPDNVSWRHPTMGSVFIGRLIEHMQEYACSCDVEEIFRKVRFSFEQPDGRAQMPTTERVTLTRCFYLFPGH

Pro-cathepsin H = target: T2, Pro-cathepsin H (Homo sapiens, UniProt P09668); assay: Inhibition of human Cathepsin H; summary of the method: as §1
T2 sequence (P09668 whole entry): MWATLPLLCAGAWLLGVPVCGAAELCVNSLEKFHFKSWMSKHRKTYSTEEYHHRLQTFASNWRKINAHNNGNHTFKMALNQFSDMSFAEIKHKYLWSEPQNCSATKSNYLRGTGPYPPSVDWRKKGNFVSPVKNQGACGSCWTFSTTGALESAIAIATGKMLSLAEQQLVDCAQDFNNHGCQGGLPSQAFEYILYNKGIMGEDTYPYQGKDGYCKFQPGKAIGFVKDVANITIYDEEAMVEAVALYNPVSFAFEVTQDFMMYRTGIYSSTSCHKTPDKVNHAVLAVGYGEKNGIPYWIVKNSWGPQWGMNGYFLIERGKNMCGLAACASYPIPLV

Cathepsin L2 = target: T3, Cathepsin L2 (Homo sapiens, UniProt O60911); assay: Inhibition of human Cathepsin V; summary of the method: as §1
T3 sequence (O60911 whole entry): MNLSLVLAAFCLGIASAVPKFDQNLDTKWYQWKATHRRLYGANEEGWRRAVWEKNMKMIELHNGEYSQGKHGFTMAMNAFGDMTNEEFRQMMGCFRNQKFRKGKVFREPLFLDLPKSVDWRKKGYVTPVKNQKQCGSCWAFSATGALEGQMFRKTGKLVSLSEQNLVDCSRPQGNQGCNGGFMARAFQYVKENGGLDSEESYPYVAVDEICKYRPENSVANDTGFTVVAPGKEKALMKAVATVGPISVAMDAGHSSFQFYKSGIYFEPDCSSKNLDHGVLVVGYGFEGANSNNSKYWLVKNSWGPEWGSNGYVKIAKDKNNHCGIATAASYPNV

[7] = Inhibition of human CCC1s; summary of the method: as §1
Cathepsin K = target: T4, Cathepsin K (Homo sapiens, UniProt P43235); assay: Inhibition of human Cathepsin K/O2; summary of the method: as §1
T4 sequence (P43235 whole entry): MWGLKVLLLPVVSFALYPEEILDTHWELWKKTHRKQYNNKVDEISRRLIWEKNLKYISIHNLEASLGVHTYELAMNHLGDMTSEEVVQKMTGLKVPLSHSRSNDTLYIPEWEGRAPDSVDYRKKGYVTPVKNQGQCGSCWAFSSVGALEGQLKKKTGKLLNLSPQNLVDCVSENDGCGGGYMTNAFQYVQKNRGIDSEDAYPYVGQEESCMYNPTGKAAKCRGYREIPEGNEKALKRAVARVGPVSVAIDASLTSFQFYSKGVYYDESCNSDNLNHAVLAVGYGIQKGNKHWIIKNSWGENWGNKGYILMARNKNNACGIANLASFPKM

Mus musculus = species on record: Mus musculus; assay: Toxicity in mouse; type: organism-based; conditions: in vivo
Kallikrein-4 = Kallikrein-4 (Homo sapiens, UniProt Q9Y5K2); assay: Inhibition of human Kallikrein 4; summary of the method: as §1
Kallikrein-4, sequence (Q9Y5K2 whole entry): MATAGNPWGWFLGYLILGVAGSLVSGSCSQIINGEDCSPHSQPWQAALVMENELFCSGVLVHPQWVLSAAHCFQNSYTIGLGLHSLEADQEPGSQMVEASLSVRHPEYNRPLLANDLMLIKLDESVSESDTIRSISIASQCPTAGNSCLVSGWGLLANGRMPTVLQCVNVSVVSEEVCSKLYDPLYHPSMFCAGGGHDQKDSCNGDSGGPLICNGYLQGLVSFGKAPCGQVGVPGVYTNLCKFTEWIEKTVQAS

[8] = target: Matrix metalloproteinase-14 (Homo sapiens, UniProt P50281); assay: Inhibition of human MMP14; summary of the method: as §1
Canis familiaris = species on record: Canis familiaris; assay: Toxicity in dog; type: organism-based, Canis lupus familiaris; conditions: in vivo
Cathepsin S = Cathepsin S (Homo sapiens, UniProt P25774); assay: Inhibition of human Cathepsin S; summary of the method: as §1
Cathepsin S, sequence (P25774 whole entry): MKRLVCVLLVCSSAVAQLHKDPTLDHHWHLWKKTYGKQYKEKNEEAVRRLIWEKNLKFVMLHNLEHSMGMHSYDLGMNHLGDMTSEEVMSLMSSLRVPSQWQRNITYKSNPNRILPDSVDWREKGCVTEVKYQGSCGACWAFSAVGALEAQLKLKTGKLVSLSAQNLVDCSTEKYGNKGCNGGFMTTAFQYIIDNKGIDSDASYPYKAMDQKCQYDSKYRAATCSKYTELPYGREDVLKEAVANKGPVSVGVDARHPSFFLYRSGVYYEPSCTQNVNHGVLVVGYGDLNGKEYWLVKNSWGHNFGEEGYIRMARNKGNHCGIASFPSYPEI

Rattus norvegicus = species on record: Rattus norvegicus; assay: Toxicity in rat; type: organism-based; conditions: in vivo
Cathepsin Z = Cathepsin Z (Homo sapiens, UniProt Q9UBR2); assay: Inhibition of human Cathepsin X/Z; summary of the method: as §1
Cathepsin Z, sequence (Q9UBR2 whole entry): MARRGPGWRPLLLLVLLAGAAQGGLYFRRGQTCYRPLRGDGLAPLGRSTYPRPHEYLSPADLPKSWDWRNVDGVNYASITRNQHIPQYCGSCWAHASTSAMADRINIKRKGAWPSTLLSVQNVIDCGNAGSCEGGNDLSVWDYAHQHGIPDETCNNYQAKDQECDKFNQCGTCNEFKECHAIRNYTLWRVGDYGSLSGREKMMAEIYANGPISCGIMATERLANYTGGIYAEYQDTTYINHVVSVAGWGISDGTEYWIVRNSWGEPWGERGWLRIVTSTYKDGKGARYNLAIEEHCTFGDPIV

Dipeptidyl peptidase 1 = Dipeptidyl peptidase 1 (Homo sapiens, UniProt P53634); assay: Inhibition of human Cathepsin C; summary of the method: as §1
Dipeptidyl peptidase 1, sequence (P53634 25-134 limits assumed): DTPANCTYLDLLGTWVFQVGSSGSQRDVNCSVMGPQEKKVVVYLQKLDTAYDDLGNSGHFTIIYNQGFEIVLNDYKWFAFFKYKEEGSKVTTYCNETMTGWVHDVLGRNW
Dipeptidyl peptidase 1, sequence (P53634 231-394 limits assumed): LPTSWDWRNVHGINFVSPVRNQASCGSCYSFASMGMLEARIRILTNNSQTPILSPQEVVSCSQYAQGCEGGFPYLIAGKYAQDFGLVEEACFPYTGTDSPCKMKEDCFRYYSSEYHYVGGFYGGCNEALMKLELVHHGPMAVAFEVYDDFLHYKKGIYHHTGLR
Dipeptidyl peptidase 1, sequence (P53634 395-463 limits assumed): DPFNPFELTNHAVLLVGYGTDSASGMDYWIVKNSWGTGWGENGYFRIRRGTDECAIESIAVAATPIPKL

Papain = target: T5, Papain (Carica papaya, UniProt P00784); assay: Inhibition of papaya papain; summary of the method: as §1
T5 sequence (P00784 whole entry): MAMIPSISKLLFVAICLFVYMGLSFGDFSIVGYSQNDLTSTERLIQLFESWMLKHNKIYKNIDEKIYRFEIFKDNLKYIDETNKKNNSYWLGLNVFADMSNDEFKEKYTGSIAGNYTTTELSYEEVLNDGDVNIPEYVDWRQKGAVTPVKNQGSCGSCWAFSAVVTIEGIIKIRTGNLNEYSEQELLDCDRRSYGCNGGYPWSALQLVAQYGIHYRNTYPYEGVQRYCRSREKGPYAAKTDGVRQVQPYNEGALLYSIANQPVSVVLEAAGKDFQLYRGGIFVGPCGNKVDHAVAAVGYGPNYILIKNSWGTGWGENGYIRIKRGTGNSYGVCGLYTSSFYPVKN

Trypanosoma cruzi = assay: Antitrypanosomal activity against Trypanosoma cruzi Y trypomastigotes infected in mouse J774 cells at 10 uM after 27 days medium replaced every 48 hrs; type: functional, organism-based
Summary of the method: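 Irradiated (1000 rad) J774 macrophages plated overnight, infected 2 h with Y strain trypomastigotes, parasites removed, then cultured in RPMI-1640 with compound (n = 3); untreated infected and 10 μM K777 controls per experiment. Medium replaced every 48 h over 27 days; daily phase-contrast microscopy (400×) for free trypomastigotes and host toxicity; cultures kept 14 further days to confirm cure.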

Caspase-4 = Caspase-4 (Homo sapiens, UniProt P49662); assay: Inhibition of human Caspase 4; summary of the method: as §1
Caspase-4, sequence (P49662 81-270 limits assumed): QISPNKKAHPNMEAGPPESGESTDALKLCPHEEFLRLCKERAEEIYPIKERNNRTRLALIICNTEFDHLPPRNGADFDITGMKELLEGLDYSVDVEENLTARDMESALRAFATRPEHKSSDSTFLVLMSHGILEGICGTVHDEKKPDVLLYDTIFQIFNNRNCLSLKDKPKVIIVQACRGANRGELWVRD
Caspase-4, sequence (P49662 290-377 limits assumed): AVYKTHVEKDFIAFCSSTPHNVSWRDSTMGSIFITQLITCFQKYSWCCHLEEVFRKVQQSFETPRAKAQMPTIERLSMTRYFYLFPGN

[9] = Inhibition of human Proteinase A; summary of the method: as §1
Beta-secretase 1 = Beta-secretase 1 (Homo sapiens, UniProt P56817); assay: Inhibition of human BACE1; summary of the method: as §1
Beta-secretase 1, sequence (P56817 whole entry): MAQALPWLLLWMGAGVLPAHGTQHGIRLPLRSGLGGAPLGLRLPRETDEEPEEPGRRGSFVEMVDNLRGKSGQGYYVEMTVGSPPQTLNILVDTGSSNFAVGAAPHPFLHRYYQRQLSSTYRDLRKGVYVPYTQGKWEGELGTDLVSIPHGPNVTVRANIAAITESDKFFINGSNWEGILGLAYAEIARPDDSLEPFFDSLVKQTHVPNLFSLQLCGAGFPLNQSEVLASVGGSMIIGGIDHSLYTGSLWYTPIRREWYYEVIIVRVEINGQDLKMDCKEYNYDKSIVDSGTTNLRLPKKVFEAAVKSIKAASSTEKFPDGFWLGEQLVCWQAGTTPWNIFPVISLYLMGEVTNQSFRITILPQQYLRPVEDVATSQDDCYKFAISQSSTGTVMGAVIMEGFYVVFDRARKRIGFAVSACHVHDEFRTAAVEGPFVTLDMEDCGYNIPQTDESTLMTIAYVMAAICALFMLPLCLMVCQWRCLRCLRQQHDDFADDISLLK

Proteinase K = Proteinase K (Engyodontium album, UniProt P06873); assay: Inhibition of human Proteinase K; parameters: species or system Parengyodontium album; summary of the method: as §1
Proteinase K, sequence (P06873 whole entry): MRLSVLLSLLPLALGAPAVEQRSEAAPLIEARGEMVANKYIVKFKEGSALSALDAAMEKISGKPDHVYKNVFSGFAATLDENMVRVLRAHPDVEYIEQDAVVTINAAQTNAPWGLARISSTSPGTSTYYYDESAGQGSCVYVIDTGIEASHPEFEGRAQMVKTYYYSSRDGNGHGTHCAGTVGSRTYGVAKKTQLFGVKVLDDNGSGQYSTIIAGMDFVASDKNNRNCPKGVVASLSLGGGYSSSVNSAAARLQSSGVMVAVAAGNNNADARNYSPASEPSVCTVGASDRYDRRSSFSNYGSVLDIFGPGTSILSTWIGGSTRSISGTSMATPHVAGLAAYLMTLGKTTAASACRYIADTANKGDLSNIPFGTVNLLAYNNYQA

Cathepsin B = Cathepsin B (Homo sapiens, UniProt P07858); assay: Inhibition of human Cathepsin B; summary of the method: as §1
[10] = target: Disintegrin and metalloproteinase domain-containing protein 17 (Homo sapiens, UniProt P78536); assay: Inhibition of human TACE; summary of the method: as §1
Disintegrin and metalloproteinase domain-containing protein 17, sequence (P78536 whole entry, the tested form may be a part): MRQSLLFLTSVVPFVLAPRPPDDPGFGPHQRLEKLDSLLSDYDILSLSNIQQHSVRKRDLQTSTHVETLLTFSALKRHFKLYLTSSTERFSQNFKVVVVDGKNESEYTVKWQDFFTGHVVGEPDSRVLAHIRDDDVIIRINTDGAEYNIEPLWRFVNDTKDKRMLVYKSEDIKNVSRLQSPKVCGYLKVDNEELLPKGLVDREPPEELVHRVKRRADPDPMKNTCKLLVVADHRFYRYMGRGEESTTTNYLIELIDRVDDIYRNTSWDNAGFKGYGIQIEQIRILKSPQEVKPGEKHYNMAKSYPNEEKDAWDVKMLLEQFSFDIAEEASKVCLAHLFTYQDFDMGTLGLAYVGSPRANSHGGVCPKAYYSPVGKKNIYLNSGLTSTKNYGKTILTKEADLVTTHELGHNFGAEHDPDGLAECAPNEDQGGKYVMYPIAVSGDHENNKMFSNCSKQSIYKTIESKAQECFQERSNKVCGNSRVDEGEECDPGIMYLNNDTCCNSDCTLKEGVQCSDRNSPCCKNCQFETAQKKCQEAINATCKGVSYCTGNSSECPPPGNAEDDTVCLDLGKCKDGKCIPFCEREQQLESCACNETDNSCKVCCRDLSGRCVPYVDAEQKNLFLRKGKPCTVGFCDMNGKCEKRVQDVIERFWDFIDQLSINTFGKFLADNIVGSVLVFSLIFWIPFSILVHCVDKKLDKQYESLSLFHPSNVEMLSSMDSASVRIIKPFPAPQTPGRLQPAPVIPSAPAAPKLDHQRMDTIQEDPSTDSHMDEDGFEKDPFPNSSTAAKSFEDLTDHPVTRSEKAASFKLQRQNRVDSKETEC

IC50 (Cruzipain [2]) [nM] | IC50 (Procathepsin L) [nM] | Compound | IC50 (Cruzipain [3]) [nM] | IC50 [5] [nM] | IC50 [6] [nM] | IC50 (Pro-cathepsin H) [nM] | IC50 (Cathepsin L2) [nM] | IC50 (Cathepsin K) [nM] | Activity (Mus musculus) | IC50 (Kallikrein-4) [nM] | IC50 [8] [nM] | Activity (Canis familiaris) | IC50 (Cathepsin S) [nM] | Activity (Rattus norvegicus) | IC50 (Cathepsin Z) [nM] | IC50 (Dipeptidyl peptidase 1) [nM] | IC50 (Papain) [nM] | other results
13 | 7940 | N#Cc1nc(Nc2cc(F)cc(F)c2)c2ncn(CC(F)F)c2n1 | – | – | – | – | – | – | – | – | – | – | – | – | – | – | – | pIC50 [1]: 4.19; IC50 (Neutrophil elastase): 85100 nM; IC50 (Cathepsin G): 148000 nM
– | – | N#Cc1nc(N)nc(N(c2ccccc2)c2ccccc2)n1 | 70 | > 1000 | > 10000 | – | – | – | – | – | – | – | – | – | – | – | – | Ki (Cruzipain [4]): 180 nM
251 | 562 | CCNc1nc(C#N)nc2c1ncn2-c1cc(F)cc(F)c1 | – | – | – | 646 | 70800 | 50.1 | Non-toxic | 178000 | 135000 | Non-toxic | 105 | Non-toxic | 316 | 589 | 33.1 | IC50 (Caspase-1): 70800 nM; pIC50 [7]: 4.3

Compound | IC50 (Cruzipain [2]) [nM] | IC50 (Procathepsin L) [nM] | IC50 (Cruzipain [3]) [nM] | IC50 [5] [nM] | IC50 [6] [nM] | IC50 (Pro-cathepsin H) [nM] | IC50 (Cathepsin L2) [nM] | IC50 (Cathepsin K) [nM] | Activity (Mus musculus) | IC50 (Kallikrein-4) [nM] | IC50 [8] [nM] | Activity (Canis familiaris) | IC50 (Cathepsin S) [nM] | Activity (Rattus norvegicus) | IC50 (Cathepsin Z) [nM] | IC50 (Dipeptidyl peptidase 1) [nM] | IC50 (Papain) [nM] | other results
CCn1cnc2c(Nc3cc(F)cc(F)c3)nc(C#N)nc21 | 10 | 117 | 0.2 | 6000 | < 6 | 126 | 240 | 23.4 | Non-toxic | 14500 | 72400 | Non-toxic | 15.8 | Non-toxic | 933 | 34.7 | 44.7 | Activity (Trypanosoma cruzi): inactive; IC50 (Caspase-4): 33100 nM; pIC50 [9]: 4.19; IC50 (Beta-secretase 1): 63100 nM; IC50 (Proteinase K): 74100 nM; IC50 (Cathepsin B): 10700 nM; IC50 [10]: 74100 nM
